Reference: ChEMBL document CHEMBL4513216, “Probing the Open Global Health Chemical Diversity Library for Multistage-Active Starting Points for Next-Generation Antimalarials” (ACS Infect Dis, 2020)

Assay: Toxicity liver stage against HepG2, at 10uM
Assay type: cell-based
Parameters: test concentration 10 uM, cell line HepG2-A16-CD81EGFP
Details: human, HepG2-A16-CD81EGFP cells; read-out: INHIBITION
Procedure, shortened: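 Uninfected HepG2-A16-CD81EGFP cells, 3 × 10^3 per well, 1536-well, plated on prespotted compound at 10 μM final, parasite-free screening media added to match infected plates; puromycin 10 μM positive, DMSO 0.5% negative; run in parallel with 48 h PbLuc assay at 37 °C, 5% CO2; viability by CellTiter-Glo luminescence, normalized to controls.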

Compound	cytotoxicity at 10 µM [%]
O=C(NC[C@H]1O[C@H](Cc2cc(-c3ccccn3)on2)CC[C@@H]1O)C1CC1	-2.69
CC[C@@H](C)[C@H](NC(=O)NC1CCS(=O)(=O)C1)C(=O)NCc1ccncc1 (some centres not stated)	-2.56
CC1c2ncc(COCC3CCOCC3)n2CCN1S(C)(=O)=O (configuration not stated)	3.11
O=C(c1cccnc1)N1CCc2onc(CN3CCCC3)c2C1	4.86
COCC1CN(C(=O)c2ccnnc2)Cc2ncnn2C1 (configuration not stated)	-4.24
COc1ncccc1C(=O)N1CC[C@H]2C[C@@H](c3ccncn3)O[C@@H]2C1	-2.24
Cc1nc(N2CCCC2)nc2c1CCN(C(=O)C1CCCCC1)CC2	3.16
CC(C)Oc1ccccc1C1CC(=O)Nc2nc(N3CCOCC3)sc21 (configuration not stated)	14.3
O=C(CCc1ccccc1F)NC1CCCN(c2ccccn2)C1 (configuration not stated)	2.21
CC(C)NC(=O)Nc1ncc(-c2cccnc2)s1	7.05
COCC(=O)N1CC(c2n[nH]cc2C)C1	-2.76
O=C(NCC1(O)COCCN(Cc2ccc(O)cc2)C1)c1cnccn1 (configuration not stated)	-12.8
CCC(Nc1ncccn1)c1ccc(OC)cc1 (configuration not stated)	-12.6
COc1ccc(C2(c3nc(-c4cccnc4)no3)CCOCC2)cc1	13.9
Cc1c(C[S+](C)[O-])cccc1NC(=O)c1cc(Cl)ccn1 (configuration not stated)	9.41
COc1ncccc1NC(=O)c1[nH]nc(C(C)C)c1Br	17.1
Cn1ccnc1C(O)(CCNCc1ccc(Cl)o1)C(F)(F)F (configuration not stated)	4.91
CCC(C)(O)CNc1ccc(S(=O)(=O)C(F)F)cc1 (configuration not stated)	12.2
CC(C)(C)c1noc(CCC(=O)N(CC2CCOC2)C2CC2)n1 (configuration not stated)	2.66
CC(C)c1nnc2n1CCN(Cc1ccc3c(c1)OCCO3)C2	-0.234
COC(=O)c1ccc(NC(=O)NC2CCc3[nH]ncc3C2)cc1 (configuration not stated)	-11.2

Compound	cytotoxicity at 10 µM [%]
COc1nc(N2CCC(CC(N)=O)CC2)ncc1Br	2.99
CCOC(=O)C1(O)CCN(C(=O)Nc2cccc(CC)c2)CC1	-140
NC(=O)CC1CCN(c2ncnc3cccc(F)c23)CC1	3.39
CC(=O)Nc1ccc(CNC(C)c2c(C)nn(C)c2C)cc1 (configuration not stated)	13
COC(=O)C(C)(C)NC(=O)c1cc2sc(N(C)C)nc2s1	-20.5
CC(=O)N1CCN(c2nc3c(cnn3C(C)(C)C)c(=O)[nH]2)CC1	-17.9
COc1ccc(CNC(Cn2cncn2)c2ccccc2)cc1O (configuration not stated)	-6.74
COC(=O)CNc1cc(C(=O)NCC(F)(F)F)cc(F)c1C	6.05
O=C(NCc1ccccc1CN1CCCCCC1)Nc1nncs1	4.22
Cc1ncsc1CNc1ccn(Cc2ccccc2)n1	9.58
CC1CCCCN1C(=O)Cn1cc(I)cn1 (configuration not stated)	0.687
CC(C)c1noc(CNC2CCCN(Cc3noc(C4CC4)n3)C2)n1 (configuration not stated)	-3.19
CCc1nnc2n1CCN(Cc1csc(-c3ccccc3F)n1)C2	-4.49
Cn1cc(-c2csc(N3CCSCC3)n2)cn1	-1.31
CN(C)C(CNC(=O)c1cccc(C(N)=O)c1)c1ccccc1Cl (configuration not stated)	-4.83
OCC1CCCN1c1cc(NCc2ccccn2)ncn1 (configuration not stated)	-8.01
Cc1cnn(CC2CCCN2C(=O)Cn2nc(C)c(Cl)c2C)c1 (configuration not stated)	-11.3
Cc1ccc(C(C)(O)CNC(=O)c2sccc2OC(F)F)o1 (configuration not stated)	-1.34
Cc1cnc(CN(Cc2ccc(C#N)cc2F)C2CCN(C)C2)o1 (configuration not stated)	0.172
O=C(NCC1CCS(=O)(=O)C1)Nc1ccccn1 (configuration not stated)	1.54
CC1CN(c2ccc(CNC(=O)NCCO)cn2)CCO1 (configuration not stated)	6.15

Compound	cytotoxicity at 10 µM [%]
CC(C(=O)NCC1(c2cccc(Br)c2)CCC1)S(C)(=O)=O (configuration not stated)	6.88
O=C(CN1CCc2sccc2C1)Nc1nccs1	5.31
O=S(=O)(CC1CCCCC1)NCc1ccnc(O)c1	6.54
O=C(CCn1ccccc1=O)Nc1ccc(I)cc1	7.27
O=C1CN(CCCNC(=O)Nc2cccc(Cl)c2F)CCN1	15.2
COc1ccc(N2CCN(Cc3nc(CSC)no3)CC2=O)cc1	1.44
CCCc1cc(NCCN2CCNC2=O)n2nccc2n1	-6.42
Cn1ccnc1-c1nc2cc(S(=O)(=O)N3CCCC3)ccc2n1C	5.05
Cn1cc(Cl)c(C(=O)N2CCC(N3CCc4ccccc4C3)CC2)n1	-2.27
Cc1cc(C(=O)N2CCC(c3nnc(Cn4ccnc4)n3C)CC2)cs1	-114
CC(=O)CCC(=O)N1CCC2(CC1)N=C(CCC(C)C)NC2=O	-7.14
Cc1ccc2c(c1)SCC(=O)N2CC(=O)N1CCCC1c1cc(C)no1 (configuration not stated)	8.32
Cn1cnnc1CN1CCC2(CCC(=O)N(Cc3ccccn3)C2)CC1	7.82
CC(C)CN1CCN(S(=O)(=O)c2cn(C)cn2)[C@H]2CS(=O)(=O)C[C@H]21	-4.07
CCCc1cnc(C)nc1N1CCC(F)(F)CC1	7.46
O=C(CCN1CCOCC1)N1CCC(Cc2ccc(CO)cc2)C1 (configuration not stated)	-9.47
CCCc1nc(C)cc(N2CCC3(CCC(=O)N(CC(N)=O)C3)CC2)n1	-8.38
CCN1CCN(CC(=O)N2CCOC(Cc3ccc(OC)cc3)C2)CC1 (configuration not stated)	-2.77
CCc1cc(CN(C)C(=O)c2cnon2)on1	9.83
Cc1c(Cl)c(C(=O)N2CC[C@H](N3CCOCC3)[C@H](CCCO)C2)nn1C	-148
COc1ccccc1OCCNC(=O)CN1CCc2cncnc2C1	-15.6

Compound	cytotoxicity at 10 µM [%]
CN(CCCc1cc(-c2ccccc2)no1)S(C)(=O)=O	-14.4
c1ccc2oc(CCCN3CCCCC3Cn3cncn3)nc2c1 (configuration not stated)	-10.2
CCCc1cc(C(=O)NCCN2CCCS2(=O)=O)[nH]n1	-7.13
COc1ccc(NC(=O)NC(C)Cc2ccco2)cn1 (configuration not stated)	-3.54
Cc1ccc(N(C)S(=O)(=O)c2cc(C(=O)O)cs2)c(C)c1	1.82
CC(Cn1cccn1)NC(=O)N1CCN(Cc2ccco2)CC1 (configuration not stated)	-20.6
CC(C)Cc1cc(C(=O)NCCn2nc3ccccn3c2=O)[nH]n1	-16.3
O=C(N1CCCC1)N1CCc2c(CNc3ncccn3)cncc2C1	3.97
c1snnc1CN1C[C@H]2CCC[C@@H](CN3CCOCC3)[C@H]2C1	-116
CN(C)[C@@H]1CCN(c2ncc(F)cn2)[C@H]1Cc1ccncc1	-1.96
O=C(c1cscn1)N1CC[C@@H]2[C@@H]1CCN2CC1CCOCC1	5.3
O=C(Nc1ccccc1)C1CN(CC2CCOCC2)CC12CCOCC2 (configuration not stated)	1.65
COCC1CN(Cc2sccc2C)Cc2nnn(CC3CC3)c21 (configuration not stated)	4.35
CC(C)N1CCC2(C=C(C(=O)N(C)C)c3ccccc32)CC1	1.24
CC(=O)N1C(CN2CCCC2)C[C@@H]2CN(C(=O)c3ccoc3)CC[C@@H]21 (some centres not stated)	-0.655
Cn1nc(Cn2cccn2)c2c1CN(Cc1ccsc1)C2	-148
CN(C)CC1CN(C(=O)CCc2ccccc2)Cc2nccn2C1 (configuration not stated)	-121
CC(C)CNC(=O)[C@H]1C[C@H]2CN(C(=O)NCC3CCCCC3)C[C@@H]1O2	-4.81
CN1C(=O)[C@@H]2CC[C@H]1CN(C(=O)Nc1cccc3ccccc13)C2	-2.69
